Measured values published in ChEMBL document CHEMBL4387708, “Enhancement of Benzothiazoles as Pteridine Reductase-1 Inhibitors for the Treatment of Trypanosomatidic Infections” (J Med Chem, 2019).
Activity calls are given as the source filed them. The calls are words filed in the database; no cut-off is given here.

Experiments:
Leishmania infantum = test: Growth inhibition of luciferase expressing Leishmania infantum axenic amastigotes infected in human THP1 cells at 10 uM measured after 72 hrs by steady-glo luminescence assay relative to control; type: organism-based; settings: leishmania infantum, 72 h, 10 µM
[1] = Mitochondrial toxicity in human 786-O cells measured after 6 hrs by MitoTracker Red chloromethyl-X-rosamine based assay; type: cell-based, 786-0
Cytochrome P450 3A4 = Cytochrome P450 3A4 (Homo sapiens, UniProt P08684); test: Inhibition of human CYP3A4 expressed in baculovirus infected insect cells using beetle D-luciferin as substrate preincubated for 30 mins followed by NADPH addition and measured after 30 mins by CYP450-Glo assay
[2] = Cytotoxicity against human U2OS cells assessed as reduction in cell number; type: cell-based
Trypanosoma brucei [3] = test: Growth inhibition of Trypanosoma brucei bloodstream forms at 10 uM measured after 72 hrs by resazurin-based fluorescence assay relative to control; type: organism-based; settings: for inhibition at 10 µM: Trypanosoma brucei, read-out: GI
[4] = Inhibition of N-terminal His-tagged Trypanosoma brucei pteridine reductase 1 using di-hydrobiopterine as substrate measured at 1 min interval for 50 mins in presence of NADPH
Method in brief: (§1)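 Photometric PTR1 assay with NADPH and dihydrobiopterin substrate. H₄B formation is coupled non-enzymatically to cytochrome c reduction, read as signal increase at 550 nm.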

[5] = Selectivity ratio of IC50 for Leishmania major pteridine reductase 1 to IC50 for N-terminal His-tagged Trypanosoma brucei pteridine reductase 1
[6] = Cytotoxicity against human A549 cells after 48 hrs by Celltiter-glo assay; type: cell-based
Cytochrome P450 2C19 = Cytochrome P450 2C19 (Homo sapiens, UniProt P33261); test: Inhibition of human CYP2C19 expressed in baculovirus infected insect cells using beetle D-luciferin as substrate preincubated for 30 mins followed by NADPH addition and measured after 30 mins by CYP450-Glo assay
Cytochrome P450 1A2 = biological target: T1, Cytochrome P450 1A2 (Homo sapiens, UniProt P05177); test: Inhibition of human CYP1A2 expressed in baculovirus infected insect cells using beetle D-luciferin as substrate preincubated for 30 mins followed by NADPH addition and measured after 30 mins by CYP450-Glo assay
T1 sequence (P05177 whole entry): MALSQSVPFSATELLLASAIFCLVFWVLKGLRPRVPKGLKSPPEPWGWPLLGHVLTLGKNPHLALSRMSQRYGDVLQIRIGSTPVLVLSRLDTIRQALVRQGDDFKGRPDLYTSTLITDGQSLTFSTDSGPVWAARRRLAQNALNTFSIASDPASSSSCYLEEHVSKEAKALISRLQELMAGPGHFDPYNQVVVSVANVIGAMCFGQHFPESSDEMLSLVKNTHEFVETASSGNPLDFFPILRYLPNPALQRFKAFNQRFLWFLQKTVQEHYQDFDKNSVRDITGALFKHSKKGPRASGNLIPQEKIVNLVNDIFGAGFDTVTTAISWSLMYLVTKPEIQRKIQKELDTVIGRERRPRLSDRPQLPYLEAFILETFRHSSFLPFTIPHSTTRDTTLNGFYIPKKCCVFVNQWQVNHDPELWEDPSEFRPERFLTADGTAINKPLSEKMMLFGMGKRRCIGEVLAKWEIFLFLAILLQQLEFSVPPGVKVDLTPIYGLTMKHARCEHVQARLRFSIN

Cytochrome P450 2C9 = Cytochrome P450 2C9 (Homo sapiens, UniProt P11712); test: Inhibition of human CYP2C9 expressed in baculovirus infected insect cells using beetle D-luciferin as substrate preincubated for 30 mins followed by NADPH addition and measured after 30 mins by CYP450-Glo assay
Trypanosoma cruzi = test: Growth inhibition of trypomastigote form of Trypanosoma cruzi Y infected in human U2OS cells at 50 uM measured after 72 hrs by DRAQ5 DNA dye based confocal microscopic analysis relative to control; type: organism-based; settings: for inhibition at 50 µM: Trypanosoma cruzi, Y, U2OS, read-out: GI; for growth inhibition (GI): trypanosoma cruzi, 50 µM
[7] = Cytotoxicity against human THP1 cells after 72 hrs by MTT assay; type: cell-based, THP-1; settings: read-out: NOAEL
Trypanosoma brucei [8] = test: Inhibition of N-terminal His-tagged Trypanosoma brucei pteridine reductase 1 at 50 uM using di-hydrobiopterine as substrate measured at 1 min interval for 50 mins in presence of NADPH relative to control; method in brief: as §1
Cytochrome P450 2D6 = Cytochrome P450 2D6 (Homo sapiens, UniProt P10635); test: Inhibition of human CYP2D6 expressed in baculovirus infected insect cells using beetle D-luciferin as substrate preincubated for 30 mins followed by NADPH addition and measured after 30 mins by CYP450-Glo assay
Pteridine reductase 1 = biological target: T2, Pteridine reductase 1 (Leishmania major, UniProt Q01782); test: Inhibition of Leishmania major pteridine reductase 1 using di-hydrobiopterine as substrate in presence of NADPH; method in brief: as §1
T2 sequence (Q01782 whole entry): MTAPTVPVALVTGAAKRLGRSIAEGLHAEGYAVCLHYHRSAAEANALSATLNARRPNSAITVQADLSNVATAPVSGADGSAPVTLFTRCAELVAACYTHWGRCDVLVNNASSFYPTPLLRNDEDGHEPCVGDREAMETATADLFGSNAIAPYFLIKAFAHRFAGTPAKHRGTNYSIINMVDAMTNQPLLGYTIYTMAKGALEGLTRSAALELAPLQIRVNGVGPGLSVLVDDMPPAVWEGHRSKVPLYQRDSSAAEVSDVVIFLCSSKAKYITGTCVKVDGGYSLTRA

[9] = biological target: Voltage-gated inwardly rectifying potassium channel KCNH2 (Homo sapiens, UniProt Q12809); test: Displacement of Tracer Red from human ERG by fluorescence polarization assay
[10] = biological target: T3, Pteridine reductase 1 (Leishmania major) (UniProt Q01782); test: Inhibition of Leishmania major pteridine reductase 1 at 50 uM using di-hydrobiopterine as substrate in presence of NADPH relative to control; method in brief: as §1
T3 sequence (whole entry): T2 sequence (Q01782 whole entry)

Voltage-gated inwardly rectifying potassium channel KCNH2, sequence (Q12809 whole entry): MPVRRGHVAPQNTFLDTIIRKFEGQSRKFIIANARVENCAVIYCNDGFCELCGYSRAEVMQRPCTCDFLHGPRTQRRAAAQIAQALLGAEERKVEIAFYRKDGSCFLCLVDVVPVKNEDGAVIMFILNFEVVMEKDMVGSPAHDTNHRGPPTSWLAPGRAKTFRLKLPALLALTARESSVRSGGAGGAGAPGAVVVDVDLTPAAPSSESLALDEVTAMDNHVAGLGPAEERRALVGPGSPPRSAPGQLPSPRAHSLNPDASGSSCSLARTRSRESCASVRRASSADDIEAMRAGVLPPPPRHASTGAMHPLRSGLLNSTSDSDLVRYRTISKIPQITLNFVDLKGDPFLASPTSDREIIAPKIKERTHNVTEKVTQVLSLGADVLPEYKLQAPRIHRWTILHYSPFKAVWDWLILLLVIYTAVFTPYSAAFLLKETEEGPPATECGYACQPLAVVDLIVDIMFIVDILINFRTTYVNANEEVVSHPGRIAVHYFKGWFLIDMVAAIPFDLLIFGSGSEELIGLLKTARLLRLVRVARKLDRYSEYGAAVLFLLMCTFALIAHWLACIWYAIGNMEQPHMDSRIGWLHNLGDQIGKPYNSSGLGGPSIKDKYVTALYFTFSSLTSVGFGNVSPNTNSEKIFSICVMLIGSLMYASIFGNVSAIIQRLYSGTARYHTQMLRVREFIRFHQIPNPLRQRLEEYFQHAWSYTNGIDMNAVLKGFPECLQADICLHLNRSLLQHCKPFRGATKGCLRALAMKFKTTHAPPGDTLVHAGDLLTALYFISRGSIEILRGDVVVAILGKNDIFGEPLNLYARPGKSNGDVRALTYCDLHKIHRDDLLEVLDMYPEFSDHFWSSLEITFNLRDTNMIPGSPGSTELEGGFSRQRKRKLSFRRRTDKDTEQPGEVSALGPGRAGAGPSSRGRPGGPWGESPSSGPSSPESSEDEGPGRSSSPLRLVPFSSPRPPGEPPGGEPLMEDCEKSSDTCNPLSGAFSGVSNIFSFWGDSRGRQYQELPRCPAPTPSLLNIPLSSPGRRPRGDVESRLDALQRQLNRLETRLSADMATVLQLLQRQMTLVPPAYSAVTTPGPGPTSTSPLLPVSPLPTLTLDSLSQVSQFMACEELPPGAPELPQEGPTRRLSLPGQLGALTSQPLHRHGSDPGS
Cytochrome P450 3A4, sequence (P08684 whole entry): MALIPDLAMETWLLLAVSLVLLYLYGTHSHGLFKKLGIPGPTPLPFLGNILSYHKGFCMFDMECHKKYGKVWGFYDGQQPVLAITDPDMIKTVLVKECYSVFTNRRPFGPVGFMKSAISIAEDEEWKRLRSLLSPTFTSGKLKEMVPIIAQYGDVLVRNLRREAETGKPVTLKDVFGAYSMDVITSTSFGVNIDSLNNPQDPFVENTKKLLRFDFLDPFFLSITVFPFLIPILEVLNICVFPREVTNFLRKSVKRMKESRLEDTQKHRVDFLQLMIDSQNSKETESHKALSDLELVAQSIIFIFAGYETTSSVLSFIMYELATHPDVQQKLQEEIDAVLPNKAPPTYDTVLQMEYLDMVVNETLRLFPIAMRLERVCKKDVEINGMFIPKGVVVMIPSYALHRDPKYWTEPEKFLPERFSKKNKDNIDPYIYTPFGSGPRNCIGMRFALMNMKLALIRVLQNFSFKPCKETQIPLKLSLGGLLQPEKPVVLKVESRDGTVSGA
Cytochrome P450 2C19, sequence (P33261 whole entry): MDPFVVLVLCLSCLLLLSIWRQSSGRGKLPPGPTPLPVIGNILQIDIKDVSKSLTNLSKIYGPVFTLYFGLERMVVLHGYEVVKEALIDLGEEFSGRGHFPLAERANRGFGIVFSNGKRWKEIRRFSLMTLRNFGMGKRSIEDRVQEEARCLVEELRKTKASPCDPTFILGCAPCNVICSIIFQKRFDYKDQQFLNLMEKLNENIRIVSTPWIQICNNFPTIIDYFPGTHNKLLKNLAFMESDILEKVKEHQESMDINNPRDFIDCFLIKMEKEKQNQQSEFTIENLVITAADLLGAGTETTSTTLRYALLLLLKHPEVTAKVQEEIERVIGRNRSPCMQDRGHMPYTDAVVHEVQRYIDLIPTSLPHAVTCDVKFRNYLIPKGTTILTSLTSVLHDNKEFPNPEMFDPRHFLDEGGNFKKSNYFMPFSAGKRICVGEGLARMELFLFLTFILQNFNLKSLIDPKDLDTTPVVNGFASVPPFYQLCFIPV
Cytochrome P450 2D6, sequence (P10635 whole entry): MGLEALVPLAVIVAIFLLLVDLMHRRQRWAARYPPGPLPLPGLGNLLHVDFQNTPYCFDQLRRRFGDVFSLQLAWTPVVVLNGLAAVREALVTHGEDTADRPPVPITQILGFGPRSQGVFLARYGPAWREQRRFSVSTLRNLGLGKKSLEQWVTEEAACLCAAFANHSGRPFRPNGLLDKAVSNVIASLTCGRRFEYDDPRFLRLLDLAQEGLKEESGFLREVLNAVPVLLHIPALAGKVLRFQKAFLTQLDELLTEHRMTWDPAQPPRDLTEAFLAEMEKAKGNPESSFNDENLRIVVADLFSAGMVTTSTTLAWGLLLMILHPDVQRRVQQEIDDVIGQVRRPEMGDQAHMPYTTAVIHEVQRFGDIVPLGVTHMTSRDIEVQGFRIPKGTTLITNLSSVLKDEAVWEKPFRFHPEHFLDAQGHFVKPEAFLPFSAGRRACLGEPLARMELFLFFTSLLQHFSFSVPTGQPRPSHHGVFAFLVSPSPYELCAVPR
Cytochrome P450 2C9, sequence (P11712 whole entry): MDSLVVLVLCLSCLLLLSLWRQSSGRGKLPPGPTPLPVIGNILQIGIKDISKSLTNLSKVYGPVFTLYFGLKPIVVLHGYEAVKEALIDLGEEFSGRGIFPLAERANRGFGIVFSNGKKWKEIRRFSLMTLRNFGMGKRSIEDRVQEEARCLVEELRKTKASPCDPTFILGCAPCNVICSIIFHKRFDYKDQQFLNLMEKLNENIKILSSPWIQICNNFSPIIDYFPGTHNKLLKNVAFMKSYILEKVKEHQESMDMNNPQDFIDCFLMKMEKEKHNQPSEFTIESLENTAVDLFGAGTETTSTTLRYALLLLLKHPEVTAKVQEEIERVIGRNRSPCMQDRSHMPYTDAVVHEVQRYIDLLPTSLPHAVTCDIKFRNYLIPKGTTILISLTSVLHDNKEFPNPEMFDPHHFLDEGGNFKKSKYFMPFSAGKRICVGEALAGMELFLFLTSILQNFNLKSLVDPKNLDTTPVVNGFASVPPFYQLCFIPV

IC50 (Cytochrome P450 3A4) [µM] | IC50 [4] [µM] | Ratio IC50 [5] | IC50 (Cytochrome P450 2C19) [µM] | IC50 (Cytochrome P450 1A2) [µM] | IC50 (Cytochrome P450 2C9) [µM] | inhibition (Trypanosoma brucei [8]) [%] | IC50 (Cytochrome P450 2D6) [µM] | IC50 (Pteridine reductase 1; read-out: IC50) [µM] | inhibition [10] | SMILES | growth inhibition (GI) (Leishmania infantum) | IC50 at 6 h [1] [µM] | GI50 [2] [µM] | inhibition at 10 µM (Trypanosoma brucei [3]) [%] | GI50 at 48 h [6] [µM] | inhibition at 50 µM (Trypanosoma cruzi) [%] | MNTC at 72 h [7] [µM] | IC50 [9] [µM] | growth inhibition (GI) (Trypanosoma cruzi) | also measured
> 25 | 34.2 | 2 to 100 | > 25 | > 25 | > 25 | > 60 | > 25 | 32.9 | > 60% | CS(=O)(=O)c1ccc2nc(N)sc2c1 | Non-Toxic | > 25 | > 25 | 17 | > 25 | 17.4 | > 25 | > 25 |  | 
< 10 | 32.3 | 2 to 100 | > 25 | > 25 | > 25 | > 60 | < 10 | 36.8 | > 60% | Nc1nc2c(C(=O)NCc3ccc(Cl)c(Cl)c3)cc(O)c(O)c2s1 | Non-Toxic | > 25 | > 25 | 16 | > 25 | 18.3 | > 25 | > 25 |  | 
> 25 | 23.3 | 2 to 100 | 10 to 25 | > 25 | > 25 | > 60 | > 25 |  | inactive | Nc1nc2ccc(C(=O)NCCc3c[nH]c4ccccc34)cc2s1 | Non-Toxic | > 25 | > 25 | 27 | > 25 | 1.64 | > 25 | > 25 |  | IC50 (Pteridine reductase 1): Not Active
< 10 | 24.3 | 2 to 100 | < 10 | > 25 | < 10 | > 60 | < 10 | 50 | > 60% | COC(=O)C1CCN(C(=O)c2ccc(CS(=O)(=O)c3ccc4nc(N)sc4c3)cc2)CC1 | Non-Toxic | > 25 | > 25 |  | > 25 |  | > 25 | > 25 | Non-Toxic | growth inhibition (GI) (Trypanosoma brucei [3]; trypanosoma brucei, 10 µM): Non-Toxic
10 to 25 | 1.9 | 2 to 100 | < 10 | < 10 | > 25 | > 60 | < 10 | 81 | > 60% | Nc1nc2ccc(SCc3ccccc3)cc2s1 | Non-Toxic | > 25 | > 25 | 14 | > 25 |  | 10 to 25 | > 25 | Non-Toxic | 
< 10 | 30.9 | 2 to 100 | > 25 | > 25 | > 25 | > 60 | < 10 | 30.1 | > 60% | Nc1nc2c(C(=O)NCc3ccccc3)cc(O)c(O)c2s1 | Non-Toxic | 10 to 25 | > 25 | 15 | 10 to 25 | 5.85 | > 25 | > 25 |  | 
< 10 | 11.4 | 2 to 100 | 10 to 25 | < 10 | < 10 | > 60 | < 10 | 15.2 | > 60% | Nc1nc2c(C(=O)N(Cc3ccccc3)Cc3ccc(Cl)c(Cl)c3)cc(O)c(O)c2s1 | Non-Toxic | > 25 | 10 to 25 | 25 | > 25 |  | 10 to 25 | < 10 | Non-Toxic | 
